Experimental data: ChEMBL document CHEMBL2384906, “Biological activity, design, synthesis and structure activity relationship of some novel derivatives of curcumin containing sulfonamides” (Eur J Med Chem, 2013)
Converted amounts (≈) assume the structure as drawn. The source made the active and inactive calls. The calls are words filed in the database; no cut-off is given here.

Columns and labels:
Mus musculus = assay: Antiinflammatory activity in mouse assessed as inhibition of carrageenan-induced increase in paw volume at 200 mg/kg administered 1 hr prior to carrageenan challenge measured after 3 hrs relative to control; assay type: functional
In short: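 Mice were fasted 2 h and placed in groups of five. Controls received saline i.p. Phenylbutazone was given at 100 mg/kg i.p., curcumin at 200 mg/kg i.p., and derivatives at 200 mg/kg. After 1 h, 0.1 mL of 1% carrageenan in saline was injected subplantar into the right hind paw. Paw volume was followed by plethysmometer for 3 h, and % inhibition was calculated as (Vc − Vt)/Vc × 100.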

Trichoderma viride [1] = assay: Antifungal activity against Trichoderma viride MTCC 1107 assessed as zone of inhibition at 40 uM after 48 hrs by disc diffusion method; assay type: functional; conditions: MTCC 1107, 48 h, read-out: IZ
In short: (§1)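 Spores from 4-day potato dextrose agar cultures, suspended in sterile water at 1.5 × 10⁵ CFU/mL. 0.2 mL was spread on potato dextrose agar. 5 mm filter-paper discs soaked with test compound were laid on the lawn. Incubation was 48 h at 28 °C, then the inhibition zone was measured in mm. Fluconazole was the positive control and acetone the negative control.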

Staphylococcus aureus [2] = assay: Antimicrobial activity against Staphylococcus aureus ATCC 11632 assessed as diameter of inhibition zone at 20 uM after 24 hrs by Kirby -Baur disc diffusion method; assay type: functional
In short: (§2)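 Kirby-Bauer disc diffusion was used. Acetone stocks (160 µM) were serially doubled down to 80, 40 and 20 µM. 4 µL of each went onto 5 mm sterile paper discs, which were dried 30 min at 50 °C. Inoculum was 1.5 × 10⁸ CFU/mL diluted to 3 × 10² CFU/mL, and 50 µL was spread on Mueller-Hinton agar. After 24 h at 37 °C the inhibition-zone diameter was measured. Ciprofloxacin served as positive control.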

Pseudomonas aeruginosa [3] = assay: Antimicrobial activity against Pseudomonas aeruginosa ATCC 15499 assessed as diameter of inhibition zone at 20 uM after 24 hrs by Kirby -Baur disc diffusion method; assay type: functional; in short: as §2
Salmonella typhi [4] = assay: Antimicrobial activity against Salmonella typhi ATCC 23564 assessed as diameter of inhibition zone at 40 uM after 24 hrs by Kirby -Baur disc diffusion method; assay type: functional; conditions: Salmonella enterica subsp. enterica serovar Typhi
Pseudomonas aeruginosa [5] = assay: Antimicrobial activity against Pseudomonas aeruginosa ATCC 15499 assessed as diameter of inhibition zone at 80 uM after 24 hrs by Kirby -Baur disc diffusion method; assay type: functional; in short: as §2
Aspergillus niger [6] = assay: Antifungal activity against Aspergillus niger MTCC 1108 assessed as zone of inhibition at 80 uM after 48 hrs by disc diffusion method; assay type: functional; in short: as §1
HepG2 = assay: Cytotoxicity against human HepG2 cells after 24 hrs by MTT assay; assay type: functional, cell-based
In short: (§3)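 The MTT assay seeded 5 × 10⁴ cells per well and grew them 24 h in RPMI 1640 with compound at 2.5–200 µM. Medium without cells was the blank and adriamycin the positive control. MTT was added for 4 h at 37 °C, formazan was solubilised, and absorbance was read at 570 nm. IC50 is the concentration that cuts viability 50% against untreated cells.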

Staphylococcus aureus [7] = assay: Antimicrobial activity against Staphylococcus aureus ATCC 11632 after 24 hrs by broth micro serial dilution method; assay type: functional; conditions: ATCC 11632, 24 h
In short: (§4)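 This was broth microdilution in autoclaved Mueller-Hinton broth. 150 µL of compound per well was serially diluted […], and 50 µL of test organism was added. Plates were incubated 24 h at 37 °C and optical density was read.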

Curvularia lunata [8] = assay: Antifungal activity against Curvularia lunata MTCC 581 after 48 hrs; assay type: functional; conditions: MTCC 581, 48 h
Aspergillus niger [9] = assay: Antifungal activity against Aspergillus niger MTCC 1108 after 48 hrs; assay type: functional
Trichoderma viride [10] = assay: Antifungal activity against Trichoderma viride MTCC 1107 assessed as zone of inhibition at 80 uM after 48 hrs by disc diffusion method; assay type: functional; conditions: MTCC 1107, 48 h, read-out: IZ; in short: as §1
HeLa = assay: Cytotoxicity against human HeLa cells after 24 hrs by MTT assay; assay type: functional, cell-based; in short: as §3
Aspergillus flavus [11] = assay: Antifungal activity against Aspergillus flavus MTCC 1021 after 48 hrs; assay type: functional
Escherichia coli [12] = assay: Antimicrobial activity against Escherichia coli ATCC 35218 assessed as diameter of inhibition zone at 80 uM after 24 hrs by Kirby -Baur disc diffusion method; assay type: functional; in short: as §2
Escherichia coli [13] = assay: Antimicrobial activity against Escherichia coli ATCC 35218 after 24 hrs by broth micro serial dilution method; assay type: functional; conditions: ATCC 35218, 24 h; in short: as §4
Aspergillus flavus [14] = assay: Antifungal activity against Aspergillus flavus MTCC 1021 assessed as zone of inhibition at 80 uM after 48 hrs by disc diffusion method; assay type: functional; in short: as §1
Trichoderma viride [15] = assay: Antifungal activity against Trichoderma viride MTCC 1107 assessed as zone of inhibition at 20 uM after 48 hrs by disc diffusion method; assay type: functional; conditions: MTCC 1107, 48 h, read-out: IZ; in short: as §1
Bacillus cereus [16] = assay: Antimicrobial activity against Bacillus cereus MTCC 7350 assessed as diameter of inhibition zone at 40 uM after 24 hrs by Kirby -Baur disc diffusion method; assay type: functional; in short: as §2
Bacillus cereus [17] = assay: Antimicrobial activity against Bacillus cereus MTCC 7350 assessed as diameter of inhibition zone at 20 uM after 24 hrs by Kirby -Baur disc diffusion method; assay type: functional; in short: as §2
Bacillus cereus [18] = assay: Antimicrobial activity against Bacillus cereus MTCC 7350 after 24 hrs by broth micro serial dilution method; assay type: functional; conditions: MTCC 7350, 24 h; in short: as §4
Curvularia lunata [19] = assay: Antifungal activity against Curvularia lunata MTCC 581 assessed as zone of inhibition at 20 uM after 48 hrs by disc diffusion method; assay type: functional; conditions: MTCC 581, 48 h, read-out: IZ; in short: as §1
Trichoderma viride [20] = assay: Antifungal activity against Trichoderma viride MTCC 1107 after 48 hrs; assay type: functional; conditions: MTCC 1107, 48 h
Salmonella typhi [21] = assay: Antimicrobial activity against Salmonella typhi ATCC 23564 assessed as diameter of inhibition zone at 80 uM after 24 hrs by Kirby -Baur disc diffusion method; assay type: functional, Salmonella enterica subsp. enterica serovar Typhi; conditions: Salmonella enterica, ATCC 23564, 24 h; read-out: DIZ
Bacillus cereus [22] = assay: Antimicrobial activity against Bacillus cereus MTCC 7350 assessed as diameter of inhibition zone at 80 uM after 24 hrs by Kirby -Baur disc diffusion method; assay type: functional; conditions: MTCC 7350, 24 h, read-out: DIZ; in short: as §2
Pseudomonas aeruginosa [23] = assay: Antimicrobial activity against Pseudomonas aeruginosa ATCC 15499 assessed as diameter of inhibition zone at 40 uM after 24 hrs by Kirby -Baur disc diffusion method; assay type: functional; conditions: ATCC 15499, 24 h, read-out: DIZ; in short: as §2
QG-56 = assay: Cytotoxicity against human QG56 cells after 24 hrs by MTT assay; assay type: functional, cell-based; in short: as §3
Pseudomonas aeruginosa [24] = assay: Antimicrobial activity against Pseudomonas aeruginosa ATCC 15499 after 24 hrs by broth micro serial dilution method; assay type: functional; conditions: ATCC 15499, 24 h; in short: as §4
Curvularia lunata [25] = assay: Antifungal activity against Curvularia lunata MTCC 581 assessed as zone of inhibition at 40 uM after 48 hrs by disc diffusion method; assay type: functional; conditions: MTCC 581, 48 h, read-out: IZ; in short: as §1
Staphylococcus aureus [26] = assay: Antimicrobial activity against Staphylococcus aureus ATCC 11632 assessed as diameter of inhibition zone at 40 uM after 24 hrs by Kirby -Baur disc diffusion method; assay type: functional; in short: as §2
Staphylococcus aureus [27] = assay: Antimicrobial activity against Staphylococcus aureus ATCC 11632 assessed as diameter of inhibition zone at 80 uM after 24 hrs by Kirby -Baur disc diffusion method; assay type: functional; conditions: ATCC 11632, 24 h, read-out: DIZ; in short: as §2
HCT-116 = assay: Cytotoxicity against human HCT116 cells after 24 hrs by MTT assay; assay type: functional, cell-based; in short: as §3
Curvularia lunata [28] = assay: Antifungal activity against Curvularia lunata MTCC 581 assessed as zone of inhibition at 80 uM after 48 hrs by disc diffusion method; assay type: functional; conditions: MTCC 581, 48 h, read-out: IZ; in short: as §1
Salmonella typhi [29] = assay: Antimicrobial activity against Salmonella typhi ATCC 23564 after 24 hrs by broth micro serial dilution method; assay type: functional, Salmonella enterica subsp. enterica serovar Typhi; conditions: Salmonella enterica, ATCC 23564, 24 h
Salmonella typhi [30] = assay: Antimicrobial activity against Salmonella typhi ATCC 23564 assessed as diameter of inhibition zone at 20 uM after 24 hrs by Kirby -Baur disc diffusion method; assay type: functional; conditions: Salmonella enterica subsp. enterica serovar Typhi
Escherichia coli [31] = assay: Antimicrobial activity against Escherichia coli ATCC 35218 assessed as diameter of inhibition zone at 40 uM after 24 hrs by Kirby -Baur disc diffusion method; assay type: functional; conditions: ATCC 35218, 24 h, read-out: DIZ; in short: as §2
Escherichia coli [32] = assay: Antimicrobial activity against Escherichia coli ATCC 35218 assessed as diameter of inhibition zone at 20 uM after 24 hrs by Kirby -Baur disc diffusion method; assay type: functional; conditions: ATCC 35218, 24 h, read-out: DIZ; in short: as §2

| Structure (SMILES) | inhibition in vivo at 200 mg/kg (Mus musculus) [%] | zone of inhibition at 40 µM (Trichoderma viride [1]) [mm] | diameter of the inhibition zone (DIZ) (Staphylococcus aureus [2]) | diameter of the inhibition zone (DIZ) (Salmonella typhi [4]) | inhibition zone (IZ) (Aspergillus niger [6]) | IC50 (HepG2) | MIC (Staphylococcus aureus [7]) [µM] | MIC (Curvularia lunata [8]) [µM] | zone of inhibition at 80 µM (Trichoderma viride [10]) [mm] | IC50 (HeLa) | MIC (Escherichia coli [13]) [µM] | inhibition zone (IZ) (Aspergillus flavus [14]) | zone of inhibition at 20 µM (Trichoderma viride [15]) [mm] | diameter of the inhibition zone (DIZ) (Bacillus cereus [17]) | MIC (Bacillus cereus [18]) [µM] | zone of inhibition at 20 µM (Curvularia lunata [19]) [mm] | MIC (Trichoderma viride [20]) [µM] | zone of inhibition at 80 µM (Salmonella typhi [21]) [mm] | zone of inhibition at 80 µM (Bacillus cereus [22]) [mm] | IC50 (QG-56) | also measured |
| --- | --- | --- | --- | --- | --- | --- | --- | --- | --- | --- | --- | --- | --- | --- | --- | --- | --- | --- | --- | --- | --- |
| COc1cc(/C=C/c2noc(/C=C/c3ccc(O)c(OC)c3)c2/N=N/c2ccc(S(=O)(=O)Nc3nc(C)cc(C)n3)cc2)ccc1O | 41.9 | 11 | inactive | inactive | inactive | Not Active | > 80 | 80 (≈ 52.4 µg/mL) | 13 | Not Active | > 80 | inactive | 9 | inactive | > 80 | 9 | 80 (≈ 52.4 µg/mL) | 10 | 11 | Not Active | diameter of the inhibition zone (DIZ) (Pseudomonas aeruginosa [3]): inactive; zone of inhibition at 80 µM (Pseudomonas aeruginosa [5]; ATCC 15499, 24 h, read-out: DIZ): 15 mm; MIC (Aspergillus niger [9]; MTCC 1108, 48 h): > 80 µM; MIC (Aspergillus flavus [11]; MTCC 1021, 48 h): > 80 µM; diameter of the inhibition zone (DIZ) (Escherichia coli [12]): inactive; zone of inhibition at 40 µM (Bacillus cereus [16]; MTCC 7350, 24 h, read-out: DIZ): 9 mm; zone of inhibition at 40 µM (Pseudomonas aeruginosa [23]): 10 mm; MIC (Pseudomonas aeruginosa [24]): 80 µM (≈ 52.4 µg/mL); zone of inhibition at 40 µM (Curvularia lunata [25]): 11 mm; diameter of the inhibition zone (DIZ) (Staphylococcus aureus [26]): inactive; zone of inhibition at 80 µM (Staphylococcus aureus [27]): 12 mm; IC50 (HCT-116): Not Active; zone of inhibition at 80 µM (Curvularia lunata [28]): 13 mm; MIC (Salmonella typhi [29]): > 80 µM; diameter of the inhibition zone (DIZ) (Salmonella typhi [30]): inactive |
| COc1cc(/C=C/c2nn(-c3ccccc3)c(/C=C/c3ccc(O)c(OC)c3)c2/N=N/c2ccc(S(=O)(=O)Nc3nc(C)cc(C)n3)cc2)ccc1O | 37 | 19 | inactive | inactive | inactive | > 100 µM | > 80 | 20 (≈ 14.6 µg/mL) | 22 | 50 µM | > 80 | inactive | 18 | inactive | > 80 | 18 | 20 (≈ 14.6 µg/mL) | 9 | 9 | 100 µM | diameter of the inhibition zone (DIZ) (Pseudomonas aeruginosa [5]): inactive; MIC (Aspergillus niger [9]): inactive; MIC (Aspergillus flavus [11]): inactive; zone of inhibition at 80 µM (Escherichia coli [12]; ATCC 35218, 24 h, read-out: DIZ): 12 mm; zone of inhibition at 40 µM (Escherichia coli [31]): 11 mm; diameter of the inhibition zone (DIZ) (Bacillus cereus [16]): inactive; zone of inhibition at 20 µM (Escherichia coli [32]): 9 mm; MIC (Pseudomonas aeruginosa [24]): > 80 µM; zone of inhibition at 40 µM (Curvularia lunata [25]): 19 mm; zone of inhibition at 40 µM (Staphylococcus aureus [26]; ATCC 11632, 24 h, read-out: DIZ): 8 mm; zone of inhibition at 80 µM (Staphylococcus aureus [27]): 9 mm; IC50 (HCT-116): Not Active; zone of inhibition at 80 µM (Curvularia lunata [28]): 22 mm; MIC (Salmonella typhi [29]): > 80 µM; diameter of the inhibition zone (DIZ) (Salmonella typhi [30]): inactive |
